In paper PMC11324745 (Nature Communications, 2024):

Assays:
Brca1^Δ11;Δ11 MEFs = conditions: cited from earlier work
[1] = test system: DLD1 BRCA2-KO (BRCA2 -/-, null) cells; assay: Colony survival assay, DLD1 BRCA2-KO; assay type: cell-based; conditions: DLD1 isogenic pair, vs BRCA2-WT
Summary of the method: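 Isogenic pairs (DLD1 in RPMI; HCT 116 in DMEM; each with 10% FBS, glutamine, non-essential amino acids) seeded in 24-well plates: 800 cells/well for BRCA-null and 200 cells/well for wild-type. Test compound exposure with medium changed every 2–3 days for 10–12 days. Fixed in water:ethanol:acetic acid 5:4:1, stained with 0.5% crystal violet for 2 h, colonies counted manually. Mean ± S.E.M.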

Brca1^cc/cc MEFs = assay: Colony survival assay, Brca1 cc/cc MEFs; assay type: cell-based, mouse; conditions: vs Brca1-WT MEFs
Polθ-hel = Polθ-hel (Homo sapiens, UniProt O75417); conditions: cited from earlier work
BRCA1-deficient cells = conditions: read-out: IC50 in BRCA1-deficient cells; cited from earlier work

Chain of Polθ-hel (O75417 1-894): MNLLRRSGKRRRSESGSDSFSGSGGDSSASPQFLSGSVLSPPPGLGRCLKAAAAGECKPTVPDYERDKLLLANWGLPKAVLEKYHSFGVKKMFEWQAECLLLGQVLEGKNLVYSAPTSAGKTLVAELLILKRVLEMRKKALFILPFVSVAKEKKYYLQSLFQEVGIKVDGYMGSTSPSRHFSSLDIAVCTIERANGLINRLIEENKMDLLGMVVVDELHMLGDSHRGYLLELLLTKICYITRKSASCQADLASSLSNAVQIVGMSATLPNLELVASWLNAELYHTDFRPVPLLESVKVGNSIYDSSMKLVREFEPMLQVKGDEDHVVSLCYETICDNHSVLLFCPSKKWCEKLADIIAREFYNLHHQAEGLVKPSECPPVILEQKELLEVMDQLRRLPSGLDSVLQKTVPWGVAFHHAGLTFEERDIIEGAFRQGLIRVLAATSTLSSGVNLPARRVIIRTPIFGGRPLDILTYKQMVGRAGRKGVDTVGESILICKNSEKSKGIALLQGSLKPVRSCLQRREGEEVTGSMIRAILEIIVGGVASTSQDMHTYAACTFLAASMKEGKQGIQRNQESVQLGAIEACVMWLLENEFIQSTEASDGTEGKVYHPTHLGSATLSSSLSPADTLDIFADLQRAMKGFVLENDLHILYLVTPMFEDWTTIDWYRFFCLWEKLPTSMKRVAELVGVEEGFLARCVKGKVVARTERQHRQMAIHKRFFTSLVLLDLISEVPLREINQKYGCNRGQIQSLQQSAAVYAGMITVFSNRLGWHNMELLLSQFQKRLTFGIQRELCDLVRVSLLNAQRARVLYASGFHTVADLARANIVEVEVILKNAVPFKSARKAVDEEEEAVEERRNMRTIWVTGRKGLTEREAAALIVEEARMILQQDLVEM

Compound | activity against Brca1 Δ11 MEFs (Brca1^Δ11;Δ11 MEFs) | colony survival, killing of BRCA2-KO cells [1] | colony survival, killing of Brca1 cc/cc MEFs (Brca1^cc/cc MEFs) | inhibition of Polθ-hel ssDNA binding (Polθ-hel) | IC50 (BRCA1-deficient cells)
Cc1cccc(N(C)C(=O)[C@@H]2[C@H](O)CCN2c2nc(C)cc(C(F)(F)F)c2C#N)c1 [ART558] | relatively modest activity |  |  |  | 
CO[C@@H]1[C@@H](OC(N)=O)[C@@H](O)[C@H](Oc2ccc3c(O)c(NC(=O)c4ccc(O)c(CC=C(C)C)c4)c(=O)oc3c2C)OC1(C)C [Novobiocin] |  | selective killing of BRCA2-KO cells at significantly higher concentrations | no preferential killing of these cells up to 10 μM | inhibits Polθ-hel ssDNA binding | 50 to 100 µM
